The values that follow come from PubChem BioAssay AID652046 (Broad Institute, 2013).

Inconclusive results are not listed. Active and inactive are the calls of the source.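 Rule for the calls: active = fitted curve falls past -35% activity change at a concentration no higher than twice the top tested dose; inconclusive = no clear call, values can overlap the other calls; inactive = the rest, including activity in the opposite direction.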

One test relates to IL-1beta-stimulated NF-kB eGFP reporter/dsRed, flow cytometry, 16 h. In words: inhibitors of IL-1beta-induced GFP signal – cell-based, eGFP reporter, dsRed control, flow cytometry, dry powder, selectivity assay for EBV LMP1 NF-kB inhibitor project, dose response (AID 652046).
Conditions: not given
The method, boiled down: (§1)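 Material: HEK293 NF-κB eGFP reporter cells with dsRed. Probe or stimulus: IL-1beta as stimulus of the NF-κB reporter. Timing: 16 h compound exposure at 37 °C. Detection: flow cytometry, scatter-gated live cells.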
A general note: In flow cytometry, cells or beads pass a laser one at a time.
Consider `COc1ccccc1[C@]1(C)ON(c2ccccc2C(F)(F)F)C1=O`, for which the AC35 is 10.7 µM.

Consider `O=C(C[C@@H]1C[C@H]2c3cc(NC(=O)Nc4ccccc4F)ccc3O[C@H]2[C@H](CO)O1)NCc1ccc(Oc2ccccc2)cc1`, for which the AC35 is 16.3 µM.

For the compound `Nc1ccn([C@@H]2O[C@H](CO)[C@@H](O)C2O)c(=O)n1` (stereo partly drawn), the AC35 was 19.1 µM.

Regarding `O=C(Nc1ccc(C(F)(F)F)cc1)Nc1ccc2c(c1)[C@H]1C[C@@H](CC(=O)N3CCc4ccccc4C3)O[C@@H](CO)[C@H]1O2`, the AC35 was 12.7 µM.

As for `CN1C(=O)c2cc(NC(=O)Nc3ccccc3F)ccc2OC[C@@H]2O[C@@H](CC(=O)NCc3ccc(-c4ccccc4)cc3)CC[C@H]21`, the AC35 was 0.14 µM.

For the compound `Cc1cc(C(=O)Nc2ccc3c(c2)C(=O)N(C)[C@@H]2CC[C@H](CC(=O)NC4CCCC4)O[C@H]2CO3)no1`, the AC35 is 9.72 µM.

As to `O=C(C[C@@H]1C[C@H]2c3cc(NC(=O)NC4CCCC4)ccc3O[C@H]2[C@H](CO)O1)NCc1ccc(Oc2ccccc2)cc1`, the AC35 is 17.1 µM.

Turning to `CS(=O)(=O)Nc1ccc2c(c1)[C@@H]1C[C@@H](CC(=O)NCc3ccc(Oc4ccccc4)cc3)O[C@@H](CO)[C@@H]1O2`, the AC35 was 0.664 µM.

Take `CN(C)c1ccc2c(c1)[C@@H]1C[C@@H](CC(=O)NCc3cc(F)ccc3F)O[C@@H](CO)[C@@H]1O2`: the AC35 is 2.23 µM.

As to `Cc1cc(C(=O)Nc2ccc3c(c2)C(=O)N(C)[C@@H]2CC[C@H](CC(=O)N[C@H](C)c4ccccc4)O[C@H]2CO3)no1`, the AC35 is 15.9 µM.

`CN(C)c1ccc2c(c1)[C@@H]1C[C@@H](CC(=O)N3CCOCC3)O[C@@H](CO)[C@@H]1O2`: the AC35 is 2.09 µM.

On to `CN(C)c1ccc2c(c1)[C@@H]1C[C@@H](CC(=O)NCc3ccccc3F)O[C@@H](CO)[C@@H]1O2`, for which the AC35 is 20.8 µM.

System in a further test: not listed separately
The description is as above. The note with it: IL-1beta-stimulated NF-kB eGFP reporter/dsRed, flow cytometry, 16 h; at 18 µM (top of the series). In outline: as §1
As to `Cc1cc(C(=O)Nc2ccc3c(c2)C(=O)N(C)[C@@H]2CC[C@H](CC(=O)NCc4ccc(-c5ccccc5)cc4)O[C@H]2CO3)no1`, the activity change, negative = inhibition is -15.2% (inactive).

Staying with this test, now noted: IL-1beta-stimulated NF-kB eGFP reporter/dsRed, flow cytometry, 16 h; at 19.5 µM (top of the series).
For `CCCNC(=O)C[C@H]1CC[C@@H]2[C@H](COc3ccc(NC(=O)c4cc(C)on4)cc3C(=O)N2C)O1`, the activity change, negative = inhibition was 2% (inactive).

For the compound `COc1ccccc1CNC(=O)C[C@@H]1C[C@H]2c3cc(N(C)C)ccc3O[C@H]2[C@H](CO)O1`, the activity change, negative = inhibition was 2.93% (inactive).

As to `CN(C)c1ccc2c(c1)[C@@H]1C[C@@H](CC(=O)NCC3CC3)O[C@@H](CO)[C@@H]1O2`, the activity change, negative = inhibition is -1.79% (inactive).

`COCCNC(=O)C[C@H]1CC[C@@H]2[C@H](COc3ccc(NC(=O)c4cc(C)on4)cc3C(=O)N2C)O1`: the activity change, negative = inhibition was 1.68% (inactive).

Regarding `CN(C)c1ccc2c(c1)[C@@H]1C[C@@H](CC(=O)NCc3ccc4c(c3)OCO4)O[C@@H](CO)[C@@H]1O2`, the activity change, negative = inhibition was -8.36% (inactive).

Regarding `CN1C(=O)c2cc(NS(C)(=O)=O)ccc2OC[C@@H]2O[C@@H](CC(=O)NCc3ccc(-c4ccccc4)cc3)CC[C@H]21`, the activity change, negative = inhibition is 10.3% (inactive).

`CN(C)c1ccc2c(c1)[C@@H]1C[C@@H](CC(=O)NCCc3ccccc3)O[C@@H](CO)[C@@H]1O2`: the activity change, negative = inhibition was -4.63% (inactive).

`CN(C)c1ccc2c(c1)[C@@H]1C[C@@H](CC(=O)NCc3ccc(Oc4ccccc4)cc3)O[C@@H](CO)[C@@H]1O2`: the activity change, negative = inhibition was 4.75% (inactive).

Turning to `COCCNC(=O)C[C@@H]1C[C@H]2c3cc(N(C)C)ccc3O[C@H]2[C@H](CO)O1`, the activity change, negative = inhibition was -7.46% (inactive).

Take `CCNC(=O)C[C@H]1CC[C@@H]2[C@H](COc3ccc(NC(=O)c4cc(C)on4)cc3C(=O)N2C)O1`: the activity change, negative = inhibition is 0.718% (inactive).

Turning to `CNC(=O)C[C@H]1CC[C@@H]2[C@H](COc3ccc(NC(=O)c4cc(C)on4)cc3C(=O)N2C)O1`, the activity change, negative = inhibition was -2.16% (inactive).

For the compound `CN(C)c1ccc2c(c1)[C@@H]1C[C@@H](CC(=O)N3CCc4ccccc4C3)O[C@@H](CO)[C@@H]1O2`, the activity change, negative = inhibition is 4.65% (inactive).

`O=C(C[C@@H]1C[C@H]2c3cc(NS(=O)(=O)c4ccc(F)cc4)ccc3O[C@H]2[C@H](CO)O1)NCc1ccc(Oc2ccccc2)cc1`: the activity change, negative = inhibition is 6.68% (inactive).

Still in this test, the particulars now being: IL-1beta-stimulated NF-kB eGFP reporter/dsRed, flow cytometry, 16 h; at 21 µM (top of the series).
With `Cc1cc(C(=O)Nc2ccc3c(c2)C(=O)N(C)[C@@H]2CC[C@H](CC(=O)N[C@@H](C)c4ccccc4)O[C@H]2CO3)no1`, the activity change, negative = inhibition was 5.36% (inactive).

In the case of `Cc1cc(C(=O)Nc2ccc3c(c2)C(=O)N(C)[C@@H]2CC[C@H](CC(=O)NCc4ccc(-c5ccccc5)cc4)O[C@@H]2CO3)no1`, the activity change, negative = inhibition is 4.6% (inactive).
